The source made the active and inactive calls. The rule behind the calls is not given here.
How the values were obtained:
Mus musculus [1] = assay: Anti-pentylenetetrazole activity at 0.5 h; - denotes inactive up to 600 mg/kg; format: functional, organism-based; set-up: dose 600 mg/kg
Procedure, shortened: (§1)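 Phase I screen in mice run by the NINCDS Antiepileptic Drug Development Program. Four mice per dose, scored 0.5 and 4 h after dosing, for protection against seizures induced by 85 mg/kg subcutaneous pentylenetetrazole. Dose levels were 30, 100, 300 and 600 mg/kg. Activity is the lowest dose at which at least one of four animals is protected, confirmed in a second trial.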

[2] = Tested for rotarod neurotoxicity at dose 300 mg/kg; format: organism-based; set-up: dose 300 mg/kg; settings: mouse, in vivo
Procedure, shortened: (§2)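 Phase I rotarod neurotoxicity in mice, run by the NINCDS Antiepileptic Drug Development Program. Doses were 30, 100, 300 or 600 mg/kg. Deaths from respiratory depression were counted among four animals given 600 mg/kg.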

Mus musculus [3] = assay: Tested for rotarod neurotoxicity, number of deaths from respiratory depression among four animals given a dose 600 mg/kg was reported; settings: in vivo
Mus musculus [4] = assay: Tested for anti maximal electroshock activity at 4 h; += Compound is active at 300 mg/kg; format: functional, organism-based; set-up: dose 300 mg/kg
Procedure, shortened: (§3)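 Phase I screen in mice run by the NINCDS Antiepileptic Drug Development Program. Four mice per dose, scored 0.5 and 4 h after dosing, for prevention of tonic hindlimb extension following maximal electroshock. Doses were 30, 100, 300 or 600 mg/kg. Activity is the lowest dose protecting at least one of four animals, provided a second trial confirms it.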

Mus musculus [5] = assay: Tested for anti-pentylenetetrazole activity in mice at 4 h; - denotes inactive up to 600 mg/kg; format: functional, organism-based; set-up: dose 600 mg/kg; procedure, shortened: as §1
Mus musculus [6] = organism: Mus musculus; assay: Effective dose against maximal electroshock seizures in mice, at 0.5 h; format: functional
Procedure, shortened: (§4)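 Phase II quantification in mice by the NINCDS Anticonvulsant Drug Development Program. Median effective dose against maximal electroshock-induced seizures, measured at the time of peak effect, 0.5 h. The 95% confidence intervals come from probit analysis.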

Mus musculus [7] = assay: Tested for rotarod neurotoxicity, number of deaths from respiratory depression among four animals given a dose 600 mg/kg was reported; inactive; format: functional
Mus musculus [8] = assay: Anti-pentylenetetrazole activity at 0.5 hr in mice […]; += Compound is active at 300 mg/kg; format: functional, organism-based; procedure, shortened: as §1
Mus musculus [9] = assay: Tested for anti maximal electroshock activity at 4 h; - denotes inactive up to 600 mg/kg; format: functional, organism-based; set-up: dose 600 mg/kg; procedure, shortened: as §3
Mus musculus [10] = assay: Tested for anti maximal electroshock activity at 0.5 hr […]; += Compound is active at 300 mg/kg; format: functional, organism-based; procedure, shortened: as §3
Mus musculus [11] = assay: Tested for rotarod neurotoxicity, number of deaths from respiratory depression among four animals given a dose 600 mg/kg was reported
Mus musculus [12] = assay: Tested for anti maximal electroshock activity at 0.5 hr at dose 100 mg/kg; ++=Compound is active at 100 mg/kg; format: functional, organism-based; procedure, shortened: as §3
Mus musculus [13] = assay: Anti-pentylenetetrazole activity at 0.5 hr in mice […]; +=Compound is active at 300 mg/kg; format: functional, organism-based; procedure, shortened: as §1
[14] = Tested for neurotoxicity in rotarod test; format: toxicity, organism-based; settings: mouse, in vivo; procedure, shortened: as §2
Mus musculus [15] = organism: Mus musculus; assay: (§5) Effective dose against maximal electroshock seizures in mice, at 0.5 hr; format: functional
Procedure, shortened: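 Phase II quantification in mice under the NINCDS Antiepileptic Drug Development Program. Protection against maximal electroshock, scored as prevention of tonic hindlimb extension, was measured at the time of peak effect, 0.5 h after dosing. Median effective dose was derived by probit analysis with 95% confidence intervals.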

[16] = Tested for Neurotoxicity in rotarod test; format: toxicity, organism-based; settings: mouse, in vivo; procedure, shortened: as §2
Mus musculus [17] = assay: Anti-pentylenetetrazole activity; - denotes inactive up to 600 mg/kg; format: functional, organism-based; set-up: dose 600 mg/kg; procedure, shortened: as §1
Mus musculus [18] = assay: Tested for rotarod neurotoxicity, number of deaths from respiratory depression among four animals given a dose 600 mg/kg was reported; format: organism-based; set-up: dose 600 mg/kg; settings: in vivo
Mus musculus [19] = organism: Mus musculus; assay: as §5; format: functional; procedure, shortened: as §4; remark: listed apart in the source

## CC1(CN)CC(=O)N(Cc2ccccc2)C1=O (stereo not given)
Mus musculus [1]
  PTZ: Not toxic
[2]
  TD50: 228 mg/kg
Mus musculus [3]
  NT: 2
Mus musculus [4]
  MES: active at 300 mg/kg
Mus musculus [5]
  PTZ: Not toxic
Mus musculus [6]
  ED50: 66.4 mg/kg

## CC(=O)NCC1CC(=O)N(Cc2ccccc2)C1=O (stereo not given)
Mus musculus [7]
  NT: 0
Mus musculus [8]
  PTZ: active at 300 mg/kg
Mus musculus [9]
  MES: Not toxic
Mus musculus [5]
  PTZ: Not toxic
Mus musculus [10]
  MES: active at 300 mg/kg

## CC(=O)NCC1(C)CC(=O)N(Cc2ccccc2)C1=O (stereo not given)
Mus musculus [11]
  NT: 0
Mus musculus [12]
  MES: active at 100 mg/kg
Mus musculus [13]
  PTZ: active at 300 mg/kg
Mus musculus [9]
  MES: Not toxic
Mus musculus [5]
  PTZ: Not toxic

## Cl.NCC1CC(=O)N(Cc2ccccc2)C1=O (stereo not given)
[14]
  TD50: 268 mg/kg
Mus musculus [1]
  PTZ: Not toxic
Mus musculus [3]
  NT: 4
Mus musculus [9]
  MES: Not toxic
Mus musculus [5]
  PTZ: Not toxic
Mus musculus [6]
  ED50: 108 mg/kg

## CN1C(=O)CC(c2ccccc2)C1=O (stereo not given) [PHENSUXIMIDE]
Mus musculus [15]
  ED50: 112 mg/kg

## O=C1CC(CNCc2ccccc2)C(=O)N1Cc1ccccc1 (stereo not given)
[16]
  TD50: 267 mg/kg
Mus musculus [17]
  PTZ: Not toxic
Mus musculus [18]
  NT: 4
Mus musculus [19]
  ED50: 136 mg/kg
Mus musculus [9]
  MES: Not toxic
Mus musculus [5]
  PTZ: Not toxic

## CN1C(=O)CC(C)(c2ccccc2)C1=O (stereo not given) [METHSUXIMIDE]
Mus musculus [15]
  ED50: 76.3 mg/kg

— ChEMBL document CHEMBL1122372, “Synthesis of aminomethyl-substituted cyclic imide derivatives for evaluation as anticonvulsants” (J Med Chem, 1983)
